Among the data in ChEMBL document CHEMBL4619723, “New CDK8 inhibitors as potential anti-leukemic agents - Design, synthesis and biological evaluation” (Bioorg Med Chem, 2020) are inhibition, selectivity ratio and EC50 values, retold here.

The target of series [1] is Serine/threonine-protein kinase 32C (Homo sapiens) (UniProt Q86UX6). Briefly: Inhibition of biotinylated ligand binding to wild-type human partial length YANK3 (M68 to G486 residues) expressed in bacterial expression system at 50 nM measured after 1 hr by kinomescan assay relative to control. An outline of the steps: (§1)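 Kinase-tagged T7 phage was grown in an E. coli BL21-derived host at 32 °C until lysis, and the lysate was clarified. Kinase was bound to streptavidin beads carrying a biotinylated ligand, with test compound at 50 nM (final DMSO), in binding buffer for 1 h at rt. Bound kinase was eluted and quantified by qPCR. Result is POC relative to the DMSO (100%) and control-compound (0%) references.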

Series [2] deals with Non-receptor tyrosine-protein kinase TNK1 (Homo sapiens) (UniProt Q13470). Briefly: Inhibition of biotinylated ligand binding to wild-type human full length TNK1 (M1 to P661 residues) expressed in bacterial expression system at 50 nM measured after 1 hr by kinomescan assay relative to control. Put shortly: as §1
Series [3] is described as follows: Selectivity ratio of EC50 for rat H9c2 cells to EC50 for human OCI-AML3 cells. The class given is toxicity. The following applies: H9c2 cells versus OCI-AML3 cells, read-out: Ratio EC50.
In the next series the test system is MOLM-13. Briefly: cells. As to conditions: Homo sapiens, MOLM-13, 48 h.
In series [4] the test system is Hepatocyte growth factor receptor (Homo sapiens), P08581 [Y1235D]. Kind of series: Inhibition of biotinylated ligand binding to human partial length MET Y1235D mutant (D1010 to S1367 residues) expressed in bacterial expression system at 50 nM measured after 1 hr by kinomescan assay relative to control. An outline of the steps: as §1
Series [5] addresses Serine/threonine-protein kinase RIO1 (Homo sapiens) (UniProt Q9BRS2). Kind of series: Inhibition of biotinylated ligand binding to wild-type human full length RIOK1 (M1 to K568 residues) expressed in bacterial expression system at 50 nM measured after 1 hr by kinomescan assay relative to control. An outline of the steps: as §1
The target in series [6] is Phosphatidylinositol 5-phosphate 4-kinase type-2 beta (Homo sapiens) (UniProt P78356). Kind of series: Inhibition of biotinylated ligand binding to wild-type human full length PIP5K2B (M1 to T416 residues) expressed in bacterial expression system at 50 nM measured after 1 hr by kinomescan assay relative to control. An outline of the steps: as §1
Phosphatidylinositol 5-phosphate 4-kinase type-2 beta (Homo sapiens), sequence (P78356 whole entry, the tested form may be a part): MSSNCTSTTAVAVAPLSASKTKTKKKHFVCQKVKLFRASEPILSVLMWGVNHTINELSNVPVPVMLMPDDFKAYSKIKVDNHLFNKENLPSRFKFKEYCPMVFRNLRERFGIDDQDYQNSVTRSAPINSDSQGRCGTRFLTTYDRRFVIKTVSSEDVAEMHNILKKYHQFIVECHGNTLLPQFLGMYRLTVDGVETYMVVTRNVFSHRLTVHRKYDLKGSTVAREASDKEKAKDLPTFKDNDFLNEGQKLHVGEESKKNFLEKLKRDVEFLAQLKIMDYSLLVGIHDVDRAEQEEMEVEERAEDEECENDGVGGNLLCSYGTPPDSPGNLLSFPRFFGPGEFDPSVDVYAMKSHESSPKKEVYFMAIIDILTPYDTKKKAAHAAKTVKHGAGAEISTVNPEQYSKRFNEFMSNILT
The target in series [7] is Serine/threonine-protein kinase RIO3 (Homo sapiens) (UniProt O14730). Kind of series: Inhibition of biotinylated ligand binding to wild-type human full length RIOK3 (M1 to E519 residues) expressed in bacterial expression system assessed at 50 nM measured after 1 hr by kinomescan assay relative to control. Put shortly: as §1
The target in series [8] is Serine/threonine-protein kinase RIO2 (Homo sapiens) (UniProt Q9BVS4). Briefly: Inhibition of biotinylated ligand binding to wild-type human partial length RIOK2 (M1 to D313 residues) expressed in mammalian expression system at 50 nM measured after 1 hr by kinomescan assay relative to control. An outline of the steps:
(§2)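 Competition binding: kinase was bound to streptavidin beads carrying a biotinylated ligand, with test compound at 50 nM, in 20% SeaBlock, 0.17x PBS, 0.05% Tween 20 and 6 mM DTT for 1 h at rt with shaking. After washing, kinase was eluted with 0.5 μM free ligand and quantified by qPCR. Result is POC relative to the DMSO (100%) and control-compound (0%) references.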

Series [9] concerns the target Cyclin-dependent kinase 19 (Homo sapiens) (UniProt Q9BWU1). Briefly: Inhibition of biotinylated ligand binding to wild-type human partial length CDK11 (M1 to N360 residues) expressed in bacterial expression system at 50 nM measured after 1 hr by kinomescan assay relative to control. Put shortly:
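T7 phage-tagged kinase lysates from E. coli BL21 were mixed with streptavidin beads carrying biotinylated ligand and 50 nM compound. Incubated 1 h at room temperature with shaking, washed, then eluted 30 min with 0.5 μM non-biotinylated ligand. Kinase was quantified by qPCR. POC = (test − positive)/(DMSO − positive) ×100, with a control compound as positive.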

For the next series, the system named is MV4-11. Briefly: cells. The following applies: Homo sapiens, MV4-11, 48 h.
Series [10] deals with 1-phosphatidylinositol 3-phosphate 5-kinase (Homo sapiens) (UniProt Q9Y2I7). Briefly: Inhibition of biotinylated ligand binding to wild-type human partial length PIKFYVE (F1512 to C2098 residues) expressed in mammalian expression system at 50 nM measured after 1 hr by kinomescan assay relative to control.
1-phosphatidylinositol 3-phosphate 5-kinase (Homo sapiens), sequence (Q9Y2I7 whole entry, the tested form may be a part): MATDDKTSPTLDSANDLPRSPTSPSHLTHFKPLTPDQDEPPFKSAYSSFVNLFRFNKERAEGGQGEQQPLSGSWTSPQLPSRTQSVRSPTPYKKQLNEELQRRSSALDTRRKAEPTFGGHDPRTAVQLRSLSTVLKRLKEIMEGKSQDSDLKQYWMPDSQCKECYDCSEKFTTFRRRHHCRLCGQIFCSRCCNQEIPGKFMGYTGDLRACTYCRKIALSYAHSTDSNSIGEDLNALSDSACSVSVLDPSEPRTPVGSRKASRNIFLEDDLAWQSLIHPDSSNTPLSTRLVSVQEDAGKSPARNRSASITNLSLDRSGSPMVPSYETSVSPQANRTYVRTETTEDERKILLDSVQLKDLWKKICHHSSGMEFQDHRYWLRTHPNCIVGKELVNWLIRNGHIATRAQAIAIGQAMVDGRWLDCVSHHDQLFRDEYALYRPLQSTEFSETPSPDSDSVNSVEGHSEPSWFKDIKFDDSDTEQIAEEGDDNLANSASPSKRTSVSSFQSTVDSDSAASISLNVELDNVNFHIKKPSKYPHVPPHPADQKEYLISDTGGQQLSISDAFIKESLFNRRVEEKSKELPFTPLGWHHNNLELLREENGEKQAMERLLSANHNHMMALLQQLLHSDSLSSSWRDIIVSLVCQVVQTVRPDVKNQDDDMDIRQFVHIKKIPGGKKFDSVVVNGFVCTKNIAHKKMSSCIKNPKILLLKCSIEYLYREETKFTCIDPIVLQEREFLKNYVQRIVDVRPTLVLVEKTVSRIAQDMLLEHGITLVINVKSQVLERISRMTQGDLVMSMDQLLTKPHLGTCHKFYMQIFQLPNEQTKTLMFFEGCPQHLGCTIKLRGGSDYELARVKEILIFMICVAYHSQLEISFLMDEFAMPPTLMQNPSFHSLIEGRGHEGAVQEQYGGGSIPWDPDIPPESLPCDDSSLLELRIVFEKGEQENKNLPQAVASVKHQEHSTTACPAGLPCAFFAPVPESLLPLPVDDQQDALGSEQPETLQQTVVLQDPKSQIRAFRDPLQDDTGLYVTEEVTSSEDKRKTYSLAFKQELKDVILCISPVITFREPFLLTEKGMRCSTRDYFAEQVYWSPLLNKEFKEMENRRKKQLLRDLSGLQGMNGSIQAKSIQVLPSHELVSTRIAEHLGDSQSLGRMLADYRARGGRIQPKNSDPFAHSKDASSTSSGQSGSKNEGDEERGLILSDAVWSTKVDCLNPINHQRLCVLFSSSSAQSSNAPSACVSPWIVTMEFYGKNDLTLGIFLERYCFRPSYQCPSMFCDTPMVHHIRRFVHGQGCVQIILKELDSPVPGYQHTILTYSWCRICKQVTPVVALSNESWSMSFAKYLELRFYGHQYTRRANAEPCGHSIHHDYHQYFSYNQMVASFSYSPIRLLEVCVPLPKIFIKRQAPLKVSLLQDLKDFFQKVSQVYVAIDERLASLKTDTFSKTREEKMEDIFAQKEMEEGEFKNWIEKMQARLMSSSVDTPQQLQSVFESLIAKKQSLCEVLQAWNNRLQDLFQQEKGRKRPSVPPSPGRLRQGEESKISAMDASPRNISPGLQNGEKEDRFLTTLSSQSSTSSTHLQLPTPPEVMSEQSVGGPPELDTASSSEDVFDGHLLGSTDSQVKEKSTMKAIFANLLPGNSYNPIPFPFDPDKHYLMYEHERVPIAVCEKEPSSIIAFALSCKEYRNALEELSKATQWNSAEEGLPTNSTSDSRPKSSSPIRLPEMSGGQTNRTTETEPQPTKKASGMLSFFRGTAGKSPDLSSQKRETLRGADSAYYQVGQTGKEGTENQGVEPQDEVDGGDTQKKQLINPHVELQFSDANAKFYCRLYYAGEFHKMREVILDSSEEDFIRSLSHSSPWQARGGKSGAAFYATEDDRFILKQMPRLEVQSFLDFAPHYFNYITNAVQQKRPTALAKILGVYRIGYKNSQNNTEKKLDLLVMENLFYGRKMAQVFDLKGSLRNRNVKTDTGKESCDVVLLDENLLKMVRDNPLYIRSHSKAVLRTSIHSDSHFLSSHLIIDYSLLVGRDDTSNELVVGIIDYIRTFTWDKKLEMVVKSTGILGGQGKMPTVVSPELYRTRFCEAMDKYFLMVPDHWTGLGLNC
The target of series [11] is Serine/threonine-protein kinase PLK4 (Homo sapiens) (UniProt O00444). Briefly: Inhibition of biotinylated ligand binding to wild-type human partial length PLK4 (M1 to S273 residues) expressed in mammalian expression system at 50 nM measured after 1 hr by kinomescan assay relative to control. Put shortly: as §2
In series [12] the target is Cyclin-dependent kinase 7 (Homo sapiens) (UniProt P50613). Briefly: Inhibition of biotinylated ligand binding to wild-type human full length CDK7 (M1 to L344 residues) expressed in mammalian expression system at 50 nM measured after 1 hr by kinomescan assay relative to control. An outline of the steps: as §2
The target in series [13] is Protein kinase C theta type (Homo sapiens) (UniProt Q04759). Briefly: Inhibition of biotinylated ligand binding to wild-type human partial length PRKCQ (L350 to S706 residues) expressed in bacterial expression system at 50 nM measured after 1 hr by kinomescan assay relative to control. An outline of the steps: as §1
Protein kinase C theta type (Homo sapiens), sequence (Q04759 whole entry, looked up, the tested form may be a part): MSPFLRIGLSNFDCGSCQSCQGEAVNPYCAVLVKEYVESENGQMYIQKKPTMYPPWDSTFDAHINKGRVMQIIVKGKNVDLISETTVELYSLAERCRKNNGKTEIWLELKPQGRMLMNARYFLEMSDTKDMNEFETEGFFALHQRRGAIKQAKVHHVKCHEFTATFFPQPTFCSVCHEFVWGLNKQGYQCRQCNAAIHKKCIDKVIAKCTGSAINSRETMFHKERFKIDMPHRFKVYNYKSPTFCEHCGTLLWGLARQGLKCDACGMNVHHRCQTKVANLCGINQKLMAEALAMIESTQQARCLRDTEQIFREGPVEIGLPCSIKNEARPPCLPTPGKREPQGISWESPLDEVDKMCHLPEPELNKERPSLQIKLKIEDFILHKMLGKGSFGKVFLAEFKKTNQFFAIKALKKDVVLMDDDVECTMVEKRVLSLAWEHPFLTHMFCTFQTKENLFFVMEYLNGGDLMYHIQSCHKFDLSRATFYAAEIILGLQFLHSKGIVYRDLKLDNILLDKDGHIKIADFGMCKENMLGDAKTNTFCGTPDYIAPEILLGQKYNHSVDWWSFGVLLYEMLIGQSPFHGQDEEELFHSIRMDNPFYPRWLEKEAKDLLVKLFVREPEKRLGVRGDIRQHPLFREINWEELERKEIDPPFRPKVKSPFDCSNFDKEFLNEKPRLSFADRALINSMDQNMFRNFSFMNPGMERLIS
Series [14] has as its target Rho-associated protein kinase 1 (Homo sapiens) (UniProt Q13464). Kind of series: Inhibition of biotinylated ligand binding to wild-type human partial length ROCK1 (M1 to R415 residues) expressed in mammalian expression system at 50 nM measured after 1 hr by kinomescan assay relative to control. An outline of the steps: as §2
The target of series [15] is Phosphatidylinositol 4-phosphate 5-kinase type-1 alpha (Homo sapiens) (UniProt Q99755). Briefly: Inhibition of biotinylated ligand binding to wild-type human full length PIP5K1A (M1 to H562 residues) expressed in bacterial expression system at 50 nM measured after 1 hr by kinomescan assay relative to control. An outline of the steps:
as §1

Series [16] deals with cGMP-dependent protein kinase 2 (Homo sapiens) (UniProt Q13237). Briefly: Inhibition of biotinylated ligand binding to wild-type human partial length PRKG2 (S422 to F762 residues) expressed in mammalian expression system at 50 nM measured after 1 hr by kinomescan assay relative to control. Put shortly: as §2
cGMP-dependent protein kinase 2 (Homo sapiens), sequence (Q13237 whole entry, the tested form may be a part): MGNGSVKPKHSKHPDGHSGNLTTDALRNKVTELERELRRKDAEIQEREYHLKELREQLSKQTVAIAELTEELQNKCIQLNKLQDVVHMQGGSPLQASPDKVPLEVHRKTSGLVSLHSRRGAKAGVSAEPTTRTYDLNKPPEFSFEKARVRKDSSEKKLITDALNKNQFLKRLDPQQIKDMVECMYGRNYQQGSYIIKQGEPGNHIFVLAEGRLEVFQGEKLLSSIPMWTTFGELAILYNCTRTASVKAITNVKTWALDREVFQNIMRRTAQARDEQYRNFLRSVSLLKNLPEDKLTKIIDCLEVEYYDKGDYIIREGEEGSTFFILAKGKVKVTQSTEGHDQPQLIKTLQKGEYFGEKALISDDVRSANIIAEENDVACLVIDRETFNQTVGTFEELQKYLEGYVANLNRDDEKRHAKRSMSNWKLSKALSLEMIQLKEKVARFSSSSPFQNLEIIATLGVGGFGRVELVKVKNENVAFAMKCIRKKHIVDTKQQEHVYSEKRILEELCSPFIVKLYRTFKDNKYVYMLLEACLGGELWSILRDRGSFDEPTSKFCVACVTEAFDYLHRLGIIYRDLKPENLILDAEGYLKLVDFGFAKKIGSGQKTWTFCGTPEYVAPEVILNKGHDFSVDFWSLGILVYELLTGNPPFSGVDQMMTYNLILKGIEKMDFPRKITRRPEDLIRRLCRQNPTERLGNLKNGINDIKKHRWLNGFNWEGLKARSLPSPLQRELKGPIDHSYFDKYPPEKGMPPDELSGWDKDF
For series [17], the target named is G protein-coupled receptor kinase 4 (Homo sapiens) (UniProt P32298). Briefly: Inhibition of biotinylated ligand binding to wild-type human full length GRK4 (M1 to C578 residues) expressed in bacterial expression system at 50 nM measured after 1 hr by kinomescan assay relative to control. Put shortly:
as §1

The target in series [18] is Serine/threonine-protein kinase MAK (Homo sapiens) (UniProt P20794). Kind of series: Inhibition of biotinylated ligand binding to wild-type human partial length MAK (M1 to P314 residues) expressed in bacterial expression system at 50 nM measured after 1 hr by kinomescan assay relative to control.
The target of series [19] is cGMP-dependent protein kinase 1 (Homo sapiens) (UniProt Q13976). Briefly: Inhibition of biotinylated ligand binding to wild-type human partial length PRKG1 (L339 to F686 residues) expressed in bacterial expression system at 50 nM measured after 1 hr by kinomescan assay relative to control. An outline of the steps:
as §1

Another series has as its system OCI-AML-3. Kind of series: cells. The following applies: Homo sapiens, OCI-AML-3, 48 h.

Structures are written as SMILES.

Serine/threonine-protein kinase RIO2 (Homo sapiens), sequence (Q9BVS4 whole entry, looked up, the tested form may be a part): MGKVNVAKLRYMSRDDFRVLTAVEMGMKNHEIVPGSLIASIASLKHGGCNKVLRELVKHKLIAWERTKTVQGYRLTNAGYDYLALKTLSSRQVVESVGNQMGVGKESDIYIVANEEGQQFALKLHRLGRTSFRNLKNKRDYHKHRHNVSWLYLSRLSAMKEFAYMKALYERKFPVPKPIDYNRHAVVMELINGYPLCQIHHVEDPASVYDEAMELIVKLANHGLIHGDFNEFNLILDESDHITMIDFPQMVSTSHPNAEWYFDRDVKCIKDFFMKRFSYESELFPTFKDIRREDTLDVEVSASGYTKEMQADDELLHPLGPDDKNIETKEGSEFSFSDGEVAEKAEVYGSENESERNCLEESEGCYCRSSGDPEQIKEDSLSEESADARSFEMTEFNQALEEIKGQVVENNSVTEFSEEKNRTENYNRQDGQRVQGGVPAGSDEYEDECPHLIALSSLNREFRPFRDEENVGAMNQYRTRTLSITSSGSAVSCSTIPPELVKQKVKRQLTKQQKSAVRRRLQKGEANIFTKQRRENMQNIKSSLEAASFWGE
Phosphatidylinositol 4-phosphate 5-kinase type-1 alpha (Homo sapiens), sequence (Q99755 whole entry, the tested form may be a part): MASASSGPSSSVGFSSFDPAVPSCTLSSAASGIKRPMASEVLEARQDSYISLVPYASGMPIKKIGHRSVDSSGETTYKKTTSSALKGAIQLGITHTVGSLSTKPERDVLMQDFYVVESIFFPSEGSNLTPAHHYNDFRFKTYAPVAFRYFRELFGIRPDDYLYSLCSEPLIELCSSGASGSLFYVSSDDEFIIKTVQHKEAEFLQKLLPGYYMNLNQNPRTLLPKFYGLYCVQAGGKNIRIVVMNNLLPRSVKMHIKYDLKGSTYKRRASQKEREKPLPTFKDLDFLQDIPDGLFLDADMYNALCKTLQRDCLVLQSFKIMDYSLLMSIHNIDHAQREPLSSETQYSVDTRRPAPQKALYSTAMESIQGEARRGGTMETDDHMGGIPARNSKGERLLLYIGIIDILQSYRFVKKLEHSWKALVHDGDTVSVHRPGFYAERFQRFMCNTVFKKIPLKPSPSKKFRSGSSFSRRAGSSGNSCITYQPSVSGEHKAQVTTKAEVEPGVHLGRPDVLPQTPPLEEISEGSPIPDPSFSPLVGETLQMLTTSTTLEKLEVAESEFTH

For the compound `CN(C)[C@@H]1CC[C@@]2(C)[C@@H](CC[C@@H]3[C@@H]2CC[C@]2(C)C(c4cccc5cnccc45)=CC[C@@H]32)C1`, the inhibition in [1], in [2], in series [4], in [5], in series [6] and in series [7] was more than 80% in each case. Further, the inhibition in [8], in series [9], in series [10], in series [11], in [12] and in series [13] was more than 80% in each case. Besides, the inhibition in series [14], in [15], in series [16], in series [17], in series [18] and in series [19] was more than 80% throughout. For the same compound, the selectivity ratio in [3] fell in the range of 3 to 4. Besides, the EC50 with MOLM-13 came out at 5.9 µM; in the series on MV4-11, 5.4 µM; in the series with OCI-AML-3, 4.8 µM.
